Experimental data from ChEMBL document CHEMBL1135936, “6-[2-(Phosphonomethoxy)alkoxy]pyrimidines with antiviral activity” (J Med Chem, 2002).
≈ marks a conversion by molar mass, not a printed value.

What was measured:
[1] = test system: CCRF-CEM; test: (§1) In vitro cytotoxicity against CCRF-CEM T lymphoblastoid cells; assay type: functional, Homo sapiens
In short: (§2)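 Cells were grown for 72 h at a constant compound concentration of 10 µM, then counted. Growth inhibition is given relative to cell counts in control cultures grown in medium without compound. Lines: mouse L1210 and L929, human HeLaS3 and CCRF-CEM.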

[2] = test system: CCRF-CEM; test: Inhibition of Human immunodeficiency virus (HIV) -1 III B strain induced cytopathicity in CEM cell line; assay type: functional, cell-based
In short: (§3)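 CEM cells were infected with 100 CCID50 per mL of HIV-1 (IIIB) or HIV-2 (ROD). Cells were seeded into wells containing dilutions of compound and incubated 4 days at 37 °C. CEM giant cell formation was then examined microscopically.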

[3] = test system: CCRF-CEM; test: Inhibition of Human immunodeficiency virus (HIV)-2 ROD strain induced cytopathicity in CEM cell line; assay type: functional, cell-based; in short: as §3
[4] = test system: Moloney murine sarcoma virus; test: Inhibition of moloney sarcoma virus (MSV) induced cytopathicity in C3H/3T3 embryo fibroblast cells; assay type: functional, organism-based
In short: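 C3H/3T3 murine embryo fibroblasts were seeded in 48-well plates and infected 24 h later with 80 focus-forming units of MSV. MSV stock was prepared from tumours in NMRI mice. Virus adsorbed for 10-120 min at 37 °C, then fresh medium with compound dilutions was added. Transformation was examined microscopically after 6 days.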

[5] = test system: E6SM; test: Inhibition of Herpes simplex virus-1, KOS strain induced cytopathicity in E6SM cell line; assay type: functional, cell-based; details: Homo sapiens
In short: (§4)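 Inhibition of virus-induced cytopathicity in confluent cell cultures in 96-well plates inoculated with 100 CCID50 of virus; 1 CCID50 is the virus dose infecting 50% of cultures. EC50 is based on reduction of cytopathicity.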

[6] = test system: E6SM; test: Inhibition of Herpes simplex virus-2 (G strain) induced cytopathicity in E6SM cell line; assay type: functional, cell-based; details: Homo sapiens; in short: as §4
[7] = test system: E6SM; test: Inhibition of thymidine kinase deficient Herpes simplex virus-1 VMW 1837 strain induced cytopathicity in E6SM cell line; assay type: functional, cell-based; details: Homo sapiens; in short: as §4
[8] = test system: Human alphaherpesvirus 3; test: Inhibition of Thymidine kinase deficient (TK-) Varicella-Zoster virus (VZV) 07/1 strain induced cytopathicity n HEL cell line; assay type: functional, organism-based; details: Human alphaherpesvirus 3, tk-07, HEL; in short: as §4
[9] = test system: HEL; test: Inhibition of Thymidine kinase deficient (TK-) Varicella-Zoster virus (VZV) YS/R strain induced cytopathicity in HEL cell line; assay type: functional, cell-based; details: Homo sapiens; in short: as §4
[10] = test system: HEL; test: Inhibition of Varicella-Zoster virus (VZV) OKA strain induced cytopathicity in HEL cell line; assay type: functional, cell-based; details: Homo sapiens; in short: as §4
[11] = test system: HEL; test: Inhibition of Varicella-Zoster virus (VZV) YS strain induced cytopathicity in HEL cell line; assay type: functional, cell-based; details: Homo sapiens; in short: as §4
[12] = test system: HeLa; test: In vitro cytotoxicity against human cervix carcinoma HeLa S3 cells; assay type: functional; set-up: concentration or dose not given beside the values; in short: as §2
[13] = test system: L929; test: (§5) In vitro cytotoxicity against murine L929 cells; assay type: functional, Mus musculus; in short: as §2
[14] = test system: L1210; test: (§6) In vitro cytotoxicity against L1210 mouse leukemia cells; assay type: functional; in short: as §2
[15] = test system: CCRF-CEM; test: as §1; assay type: functional, Homo sapiens; set-up: concentration or dose not given beside the values; in short: as §2
[16] = test system: L929; test: as §5; assay type: functional, Mus musculus; set-up: concentration or dose not given beside the values; in short: as §2
[17] = test system: L1210; test: as §6; assay type: functional; set-up: concentration or dose not given beside the values; in short: as §2
[18] = test system: CCRF-CEM; test: In vitro cytotoxicity against CCRF-CEM lymphoblastoid cells; assay type: functional, Homo sapiens; in short: as §2
[19] = test system: unidentified adenovirus; test: Effective concentration for the inhibition of adenovirus; assay type: functional, organism-based
In short: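 HEL fibroblasts, confluent, infected on day 0 with 100 CCID50 of human adenovirus type 2 or type 3. After 2 h adsorption at 37 °C, virus was removed and replaced by serial compound dilutions. Cytopathic effect was scored microscopically on day 7-10 p.i. to derive EC50 and minimum cytotoxic concentration.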

[20] = test system: CCRF-CEM; test: Inhibitory activity against CCRF-CEM cells; assay type: functional, cell-based; details: Homo sapiens
In short: (§7)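 CCRF-CEM, L1210 and L929 cells were grown with compound for 72 h and then counted. Cell growth inhibition is expressed relative to untreated control cultures, and IC50 is given in µM.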

[21] = test system: L1210; test: Inhibitory activity against L1210 cells; assay type: functional, cell-based; details: Mus musculus; in short: as §7
[22] = test system: L929; test: Inhibitory activity against L929 cells; assay type: functional, cell-based; details: Mus musculus; in short: as §7
[23] = test system: HEL; test: Inhibitory activity against HEL cell proliferation; assay type: functional, cell-based; details: Homo sapiens

Row | SMILES | EC50 [2] | EC50 [3] | EC50 [4] | EC50 [5] | EC50 [6] | EC50 [7] | EC50 [8] | EC50 [9] | EC50 [10] | EC50 [11] | Control [12] | Control [16] | Control [17] | further results
1 | Nc1nc(OCCOCP(=O)(O)O)cc(=O)n1CCOCP(=O)(O)O | > 100 µg/mL | > 100 µg/mL | 107 µg/mL (≈ 265 µM) | > 400 µg/mL | > 400 µg/mL | > 400 µg/mL | > 50 µg/mL | > 50 µg/mL | > 50 µg/mL | > 50 µg/mL | 72% | – | – | Control [1]: 101%; Control [13]: 77%; Control [14]: 80%
2 | CSc1nc(N)cc(OCCOCP(=O)(O)O)n1 | 51 µg/mL (≈ 173 µM) | 33 µg/mL (≈ 112 µM) | > 40 µg/mL | > 80 µg/mL | > 80 µg/mL | > 80 µg/mL | > 50 µg/mL | > 50 µg/mL | > 50 µg/mL | > 50 µg/mL | 79% | 92% | 96% | Control [15]: 87%
3 | Nc1cc(OCCOCP(=O)(O)O)ncn1 | > 100 µg/mL | > 100 µg/mL | 13 µg/mL (≈ 52.2 µM) | > 16 µg/mL | > 16 µg/mL | > 16 µg/mL | > 50 µg/mL | > 50 µg/mL | > 50 µg/mL | > 50 µg/mL | 86% | 84% | 81% | Control [18]: 95%
4 | Cc1cc(OCCOCP(=O)(O)O)nc(N)n1 | > 100 µg/mL | > 100 µg/mL | 89 µg/mL (≈ 338 µM) | > 400 µg/mL | > 400 µg/mL | > 400 µg/mL | > 50 µg/mL | > 50 µg/mL | > 50 µg/mL | > 50 µg/mL | 87% | 85% | 99% | Control [15]: 95%
5 | CC(C)OP(=O)(COCCSc1cc(N)nc(N)n1)OC(C)C | 47 µg/mL (≈ 129 µM) | 52 µg/mL (≈ 143 µM) | – | > 400 µg/mL | > 400 µg/mL | > 400 µg/mL | > 50 µg/mL | > 50 µg/mL | > 50 µg/mL | > 50 µg/mL | – | – | – | –
6 | CC(C)OP(=O)(COCCOc1cc(N)ncn1)OC(C)C | > 20 µg/mL | > 20 µg/mL | – | > 400 µg/mL | > 400 µg/mL | > 400 µg/mL | > 50 µg/mL | > 50 µg/mL | > 50 µg/mL | > 50 µg/mL | – | – | – | –
7 | Nc1nc(O)cc(NC2CC2)n1 | > 100 µg/mL | > 100 µg/mL | 133 µg/mL (≈ 800 µM) | > 400 µg/mL | > 400 µg/mL | > 400 µg/mL | > 50 µg/mL | > 50 µg/mL | > 50 µg/mL | > 50 µg/mL | – | – | – | –
8 | Nc1nc(N)c2ncn(CCOCP(=O)(O)O)c2n1 [PMEDAP] | – | – | – | – | – | – | – | – | – | – | – | – | – | EC50 [19]: 47 µg/mL (≈ 163 µM)
9 | Nc1cc(O)ncn1 | > 100 µg/mL | > 100 µg/mL | – | > 400 µg/mL | > 400 µg/mL | > 400 µg/mL | > 50 µg/mL | > 50 µg/mL | > 50 µg/mL | > 50 µg/mL | – | – | – | –
10 | CN(C)c1cc(O)nc(N)n1 | > 100 µg/mL | > 100 µg/mL | 132 µg/mL (≈ 856 µM) | > 400 µg/mL | > 400 µg/mL | > 400 µg/mL | > 50 µg/mL | > 50 µg/mL | > 50 µg/mL | > 50 µg/mL | – | – | – | –
11 | Nc1cc(OCCOCP(=O)(O)O)nc(N)n1 | 0.8 µg/mL (≈ 3.03 µM) | 0.43 µg/mL (≈ 1.63 µM) | 0.04 µg/mL (≈ 0.151 µM) | 6.5 µg/mL (≈ 24.6 µM) | 24 µg/mL (≈ 90.8 µM) | 9.6 µg/mL (≈ 36.3 µM) | 2.5 µg/mL (≈ 9.46 µM) | 1.6 µg/mL (≈ 6.06 µM) | 1.2 µg/mL (≈ 4.54 µM) | 1.1 µg/mL (≈ 4.16 µM) | 89% | 61% | 62% | Control [15]: 63%; IC50 [20]: 12.4 µM; IC50 [21]: 25 µM; IC50 [22]: 25 µM; IC50 [23]: 50 µg/mL (≈ 189 µM)
